# Publication PMC8811894 (ACS Omega, 2022)
# Where two headings read alike, the source gives them in different places.
# How the values were obtained:
# [1] = test system: T-47D human breast carcinoma cells; assay: MTT cell toxicity assay; type: cell-based; conditions: for GI50: 72 h, read-out: cancer cell growth inhibition, GI50; for times more potent than PrTPP: MTT test
# Outline: (§1)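 Cells were seeded at 5 × 10^3/well in medium with 10% FBS and kept at 37 °C, 5% CO2. Media: DMEM for A549 and A375; EMEM for DU145; F-12K for PC-3; McCoy's 5a for HCT-116 and SK-OV-3; RPMI-1640 + insulin 0.2 Units/mL for T-47D. Test compound came from DMSO stocks, with tubercidin as positive control. MTT at 0.5 mg/mL final was added for 2–3 h at 37 °C, then absorbance read at 570 nm. Three repeats; GI50 from sigmoidal fit.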
# [2] = test system: A549 human lung epithelial carcinoma cells; assay: MTT cell toxicity assay; type: cell-based; conditions: read-out: cancer cell growth inhibition, GI50
# Outline: as §1
# [3] = test system: HCT-116 human colon epithelial colorectal carcinoma cells; assay: MTT cell toxicity assay; type: cell-based; conditions: read-out: cancer cell growth inhibition, GI50
# Outline: as §1
# [4] = test system: A375 human skin epithelial malignant melanoma cells; assay: MTT cell toxicity assay; type: cell-based; conditions: read-out: cancer cell growth inhibition, GI50
# Outline: as §1
# [5] = test system: T-47D human breast carcinoma cells; assay: Click-iT-EdU Alexa Fluor 488 cell proliferation assay; type: cell-based; conditions: for GI50: 72 h, read-out: DNA synthesis inhibition, GI50; for times more potent than PrTPP: Click-iT-EdU test
# Outline: (§2)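 Cells were seeded at 800/well in medium with 10% FBS under 5% CO2. HCT-116 grew in McCoy's 5a and T-47D in RPMI-1640 + insulin 0.2 Units/mL. Test compound came from DMSO stocks, with tubercidin as positive control. After 72 h, EdU was added for 2.5 h at 37 °C. Cells were fixed in 4% paraformaldehyde (30 min, RT) and stained with Hoechst 33342. Click-iT Alexa Fluor 488 reaction ran 1 h at RT in the dark. Plates were read by high-content imaging; value from sigmoidal fit.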
# [6] = test system: HCT-116 human colon epithelial colorectal carcinoma cells; assay: as above; type: cell-based; conditions: read-out: DNA synthesis inhibition, GI50
# Outline: as §2
# [7] = test system: panel of 60 human cancer cell lines; assay: NCI60 screen, SRB assay, panel mean; type: cell-based; conditions: for GI50: Homo sapiens, read-out: NCI60 screen mean GI50; for NCI60 screen mean GI, %: single-dose inhibition of cell growth at 10 μM
# Outline: (§3)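 Tested on the 60-line human cancer panel by sulforhodamine B assay. The dye binds cell protein under mildly acidic conditions and is extracted with basic medium; bound dye is taken as a proxy for cell mass. A single-dose test at 10 μM gives % growth inhibition; a five-dose test gives GI50.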
# [8] = test system: PC-3 human prostate epithelial adenocarcinoma grade IV cells; assay: MTT cell toxicity assay; type: cell-based; conditions: 72 h, read-out: cancer cell growth inhibition, GI50
# Outline: as §1
# [9] = test system: SK-OV-3 human ovary ascites epithelial adenocarcinoma cells; assay: MTT cell toxicity assay; type: cell-based; conditions: read-out: cancer cell growth inhibition, GI50
# Outline: as §1
# [10] = test system: DU145 human prostate epithelial carcinoma cells; assay: MTT cell toxicity assay; type: cell-based; conditions: read-out: cancer cell growth inhibition, GI50
# Outline: as §1
# [11] = test system: panel of 60 human cancer cell lines; conditions: read-out: NCI60 screen mean GI50; SRB assay; ref NCI60 screen data, NSC 115712; cited from earlier work
# sea urchin embryos = assay: Phenotypic sea urchin embryo assay; type: in vivo, Paracentrotus lividus
# A498 = assay: NCI60 SRB screen; type: cell-based; conditions: Homo sapiens, A498, read-out: growth inhibition
# Outline: as §3
# MDA-MB-435 = assay: NCI60 SRB screen; type: cell-based; conditions: Homo sapiens, MDA-MB-435, read-out: growth inhibition
# Outline: as §3
# MDA-MB-468 = assay: NCI60 SRB screen; type: cell-based, human; conditions: NCI60 single dose, MDA-MB-468 breast cancer
# Outline: as §3
# SK-MEL-5 = assay: NCI60 SRB screen; type: cell-based, human; conditions: NCI60 single dose, SK-MEL-5 melanoma
# Outline: as §3
# [12] = test system: MCF-7 human breast carcinoma cells; conditions: ref [30]; cited from earlier work
# [13] = test system: Caco-2 colon adenocarcinoma cells; conditions: read-out: IC50, growth suppression; 24 h treatment; ref [9]; cited from earlier work
Compound,"GI50 ([1]; Homo sapiens, T47D) [nM]","GI50 ([2]; Homo sapiens, A549, 72 h) [nM]","GI50 ([3]; Homo sapiens, HCT-116, 72 h) [nM]","GI50 ([4]; Homo sapiens, A-375, 72 h) [nM]","GI50 ([5]; Homo sapiens, T47D) [nM]","GI50 ([6]; Homo sapiens, HCT-116, 72 h) [nM]",GI50 ([8]; Homo sapiens) [nM],"GI50 ([9]; Homo sapiens, SK-OV-3, 72 h) [nM]","GI50 ([10]; Homo sapiens, DU-145, 72 h) [nM]","NCI60 screen mean GI, % [7] [%]",other results
"COc1c(CCC[P+](c2ccccc2)(c2ccccc2)c2ccccc2)cc2c(c1OC)OCO2.[I-] [7b, [3-(6,7-Dimethoxy-1,3-benzodioxol-5-yl)propyl](triphenyl)phosphonium Iodide]",107 ± 4,4640 ± 370,229 ± 27,491 ± 19,118 ± 7,405 ± 36,555 ± 49,6620 ± 130,3260 ± 360,–,times more potent than PrTPP ([1]; T-47D): 22.3 times; times more potent than PrTPP ([5]; T-47D): 29.2 times; GI50 [7]: 1580 nM
"Nc1ncnc2c1ccn2[C@@H]1O[C@H](CO)[C@@H](O)[C@H]1O [tubercidin, Tubercidin, reference compound]",13 ± 1,44 ± 3,80 ± 4,43 ± 4,44 ± 6,30.7 ± 2,76 ± 1,131 ± 2,256 ± 90,–,GI50 [11]: 331 nM
"COc1cc(OCCCCCC[P+](c2ccccc2)(c2ccccc2)c2ccccc2)c(OC)c2c1OCO2.[Br-] [compound 11, {6-[(4,7-Dimethoxy-2H-1,3-benzodioxol-5-yl)oxy]hexyl}(triphenyl)phosphonium Bromide]",421 ± 13,463 ± 42,1950 ± 210,1930 ± 77,606 ± 60,2830 ± 370,258 ± 26,24600 ± 2000,20800 ± 1300,–,effect on sea urchin embryo development (in words) (sea urchin embryos; in vivo): moderate antiproliferative effect on the sea urchin embryos
"COc1cc(COC(=O)CCCCC[P+](c2ccccc2)(c2ccccc2)c2ccccc2)c(OC)c2c1OCO2.[Br-] [compound 16, {6-[(4,7-Dimethoxy-2H-1,3-benzodioxol-5-yl)methoxy]-6-oxohexyl}(triphenyl)phosphonium Bromide]",430 ± 880,18500 ± 670,1070 ± 20,3430 ± 80,–,–,4180 ± 130,10200 ± 190,14100 ± 370,49.2,number of cancer cell lines with 80–100% growth inhibition ([7]; NCI60 single dose 10 μM): nine
"C=CCc1cc(OC)c2c(c1OC)OCO2 [1a, Apiol]",70700 ± 9900,> 250000,> 250000,> 250000,> 250000,> 250000,> 250000,> 250000,> 250000,–,–
"COc1cc(CCCO)c(OC)c2c1OCO2 [4a, 3-(4,7-Dimethoxy-1,3-benzodioxol-5-yl)propan-1-ol]",> 250000,> 250000,> 250000,> 250000,> 250000,> 250000,> 250000,> 250000,> 250000,0,–
"COc1cc(CCC[P+](c2ccccc2)(c2ccccc2)c2ccccc2)c(OC)c(OC)c1OC.[I-] [7d, [3-(2,3,4,5-Tetramethoxyphenyl)propyl](triphenyl)phosphonium Iodide]",500 ± 70,17900 ± 360,218 ± 24,2350 ± 240,613 ± 25,681 ± 90,3880 ± 550,21600 ± 1530,8130 ± 150,32.9,times more potent than PrTPP ([1]; T-47D): 4.8 times; times more potent than PrTPP ([5]; T-47D): 5.6 times; inhibition at 10 µM (A498): ~100%; inhibition at 10 µM (MDA-MB-435): ~100%
"COc1cc(CCCO)cc2c1OCO2 [4c, 3-(7-Methoxy-1,3-benzodioxol-5-yl)propan-1-ol]",> 250000,> 250000,> 250000,> 250000,> 250000,> 250000,> 250000,> 250000,> 250000,0,–
"COc1c(CCCO)cc2c(c1OC)OCO2 [4b, 3-(6,7-Dimethoxy-1,3-benzodioxol-5-yl)propan-1-ol]",> 250000,> 250000,> 250000,> 250000,> 250000,> 250000,> 250000,> 250000,> 250000,0,–
"[3-(7-Methoxy-1,3-benzodioxol-5-yl)propyl](trimethyl)phosphonium Iodide [7c]",–,–,–,–,–,–,–,–,–,63.9,"cleavage alteration, EC (sea urchin embryos; effective threshold concentration, fertilized eggs exposed): >4 µM; effect at 10 μM (in words) (MDA-MB-468): lethal effect; times more potent than PrTPP ([1]; T-47D): 239 times; GI50 ([1]; T-47D, MTT assay): 10 ± 0.5 nM; effect at 10 μM (in words) (SK-MEL-5): lethal effect; GI50 ([2]; A549, MTT assay, 72 h): 12200 ± 610 nM; GI50 ([3]; HCT-116, MTT assay, 72 h): 331 ± 39 nM; GI50 ([4]; A375, MTT assay, 72 h): 1080 ± 60 nM; times more potent than PrTPP ([5]; T-47D): 138 times; GI50 ([5]; T-47D, Click-iT-EdU): 25 ± 2 nM; GI50 ([6]; HCT-116, Click-iT-EdU, 72 h): 220 ± 30 nM; number of cancer cell lines with growth inhibited by more than 80% ([7]; NCI60 single dose 10 μM): 18; GI50 ([8]; PC-3, MTT assay): 410 ± 40 nM; GI50 ([9]; SK-OV-3, MTT assay, 72 h): 11000 ± 1400 nM; GI50 ([10]; DU145, MTT assay, 72 h): 5120 ± 660 nM"
"COc1cc(CCC[P+](c2ccccc2)(c2ccccc2)c2ccccc2)c(OC)c2c1OCO2.[I-] [7a, [3-(4,7-Dimethoxy-1,3-benzodioxol-5-yl)propyl](triphenyl)phosphonium Iodide]",89 ± 8,3000 ± 210,263 ± 33,627 ± 85,104 ± 7,367 ± 50,552 ± 30,2420 ± 430,2860 ± 400,–,times more potent than PrTPP ([1]; T-47D): 26.9 times; times more potent than PrTPP ([5]; T-47D): 33.2 times; GI50 [7]: 1660 nM
CCCCCCCCCCCC[P+](c1ccccc1)(c1ccccc1)c1ccccc1 [dodecyl-TPP],–,–,–,–,–,–,–,–,–,–,concentration exhibiting cytotoxicity [12]: 250 nM
"COc1cc(CCCO)c(OC)c(OC)c1OC [4d, 3-(2,3,4,5-Tetramethoxyphenyl)propan-1-ol]",> 250000,> 250000,> 250000,> 250000,> 250000,> 250000,> 250000,> 250000,> 250000,0,–
"COc1cc(CNC(=O)CCCCC[P+](c2ccccc2)(c2ccccc2)c2ccccc2)c(OC)c2c1OCO2.[Br-] [compound 17, (6-{[(4,7-Dimethoxy-2H-1,3-benzodioxol-5-yl)methyl]amino}-6-oxohexyl)(triphenyl)phosphonium Bromide]",256 ± 80,9960 ± 220,1050 ± 10,2780 ± 170,–,–,2150 ± 40,18900 ± 2860,11300 ± 750,35.8,number of cancer cell lines with 80–100% growth inhibition ([7]; NCI60 single dose 10 μM): three
"C=CCc1cc(OC)c2c(c1)OCO2 [1c, myristicin]",113000 ± 12400,> 250000,> 250000,> 250000,> 250000,> 250000,> 250000,> 250000,> 250000,–,IC50 [13]: 760000 nM
